How the values were obtained:
[1] = Inhibitory activity against protein phosphatase type 2A
Procedure, shortened: (§1)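 Selectivity panel of nine phosphatases, each assayed with fluorescein diphosphate at the same concentration as in the PTP-1B assay (20 μM). IC50 values (μM) reported.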

[2] = target: Dual specificity protein phosphatase 3 (Homo sapiens, UniProt P51452); experiment: Inhibitory activity against VH1-related phosphatase VHR; procedure, shortened: as §1
[3] = target: T1, M-phase inducer phosphatase 2 (Homo sapiens, UniProt P30305); experiment: Inhibitory activity against cdc25B phosphatase; procedure, shortened: as §1
T1 sequence (P30305 whole entry): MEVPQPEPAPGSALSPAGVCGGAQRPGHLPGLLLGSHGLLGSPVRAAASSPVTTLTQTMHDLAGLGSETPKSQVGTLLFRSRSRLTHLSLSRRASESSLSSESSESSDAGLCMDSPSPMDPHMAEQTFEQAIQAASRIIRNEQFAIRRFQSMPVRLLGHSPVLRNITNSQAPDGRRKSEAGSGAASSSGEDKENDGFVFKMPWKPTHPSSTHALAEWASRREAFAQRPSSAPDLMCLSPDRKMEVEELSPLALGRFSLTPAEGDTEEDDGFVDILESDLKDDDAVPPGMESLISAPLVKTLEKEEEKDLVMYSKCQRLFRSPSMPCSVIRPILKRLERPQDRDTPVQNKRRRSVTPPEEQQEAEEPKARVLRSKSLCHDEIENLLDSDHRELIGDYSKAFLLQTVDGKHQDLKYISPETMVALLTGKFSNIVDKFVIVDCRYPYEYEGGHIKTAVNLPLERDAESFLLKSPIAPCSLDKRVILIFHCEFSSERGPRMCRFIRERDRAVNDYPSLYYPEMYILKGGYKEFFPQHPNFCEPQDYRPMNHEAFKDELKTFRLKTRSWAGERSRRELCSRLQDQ

[4] = target: T2, Tyrosine-protein phosphatase non-receptor type 1 (Homo sapiens) (UniProt P18031); experiment: Inhibitory activity against recombinant human PTP1B at 10 uM
T2 sequence (whole entry): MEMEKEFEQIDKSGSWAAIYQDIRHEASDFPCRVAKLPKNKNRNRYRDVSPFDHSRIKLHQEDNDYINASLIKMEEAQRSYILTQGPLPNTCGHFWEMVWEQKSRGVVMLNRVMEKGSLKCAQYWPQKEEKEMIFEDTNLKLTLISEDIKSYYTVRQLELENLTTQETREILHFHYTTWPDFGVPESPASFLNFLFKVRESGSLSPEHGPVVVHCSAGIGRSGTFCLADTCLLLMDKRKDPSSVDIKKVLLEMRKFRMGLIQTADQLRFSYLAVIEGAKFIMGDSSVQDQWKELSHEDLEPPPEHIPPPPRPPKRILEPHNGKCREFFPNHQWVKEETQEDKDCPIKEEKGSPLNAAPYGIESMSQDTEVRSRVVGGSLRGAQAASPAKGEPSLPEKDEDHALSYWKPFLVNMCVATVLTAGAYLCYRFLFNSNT

[5] = target: Receptor-type tyrosine-protein phosphatase F (Homo sapiens, UniProt P10586); experiment: Inhibitory activity against LAR protein tyrosine phosphatase; procedure, shortened: as §1
Chain of Receptor-type tyrosine-protein phosphatase F (P10586 whole entry): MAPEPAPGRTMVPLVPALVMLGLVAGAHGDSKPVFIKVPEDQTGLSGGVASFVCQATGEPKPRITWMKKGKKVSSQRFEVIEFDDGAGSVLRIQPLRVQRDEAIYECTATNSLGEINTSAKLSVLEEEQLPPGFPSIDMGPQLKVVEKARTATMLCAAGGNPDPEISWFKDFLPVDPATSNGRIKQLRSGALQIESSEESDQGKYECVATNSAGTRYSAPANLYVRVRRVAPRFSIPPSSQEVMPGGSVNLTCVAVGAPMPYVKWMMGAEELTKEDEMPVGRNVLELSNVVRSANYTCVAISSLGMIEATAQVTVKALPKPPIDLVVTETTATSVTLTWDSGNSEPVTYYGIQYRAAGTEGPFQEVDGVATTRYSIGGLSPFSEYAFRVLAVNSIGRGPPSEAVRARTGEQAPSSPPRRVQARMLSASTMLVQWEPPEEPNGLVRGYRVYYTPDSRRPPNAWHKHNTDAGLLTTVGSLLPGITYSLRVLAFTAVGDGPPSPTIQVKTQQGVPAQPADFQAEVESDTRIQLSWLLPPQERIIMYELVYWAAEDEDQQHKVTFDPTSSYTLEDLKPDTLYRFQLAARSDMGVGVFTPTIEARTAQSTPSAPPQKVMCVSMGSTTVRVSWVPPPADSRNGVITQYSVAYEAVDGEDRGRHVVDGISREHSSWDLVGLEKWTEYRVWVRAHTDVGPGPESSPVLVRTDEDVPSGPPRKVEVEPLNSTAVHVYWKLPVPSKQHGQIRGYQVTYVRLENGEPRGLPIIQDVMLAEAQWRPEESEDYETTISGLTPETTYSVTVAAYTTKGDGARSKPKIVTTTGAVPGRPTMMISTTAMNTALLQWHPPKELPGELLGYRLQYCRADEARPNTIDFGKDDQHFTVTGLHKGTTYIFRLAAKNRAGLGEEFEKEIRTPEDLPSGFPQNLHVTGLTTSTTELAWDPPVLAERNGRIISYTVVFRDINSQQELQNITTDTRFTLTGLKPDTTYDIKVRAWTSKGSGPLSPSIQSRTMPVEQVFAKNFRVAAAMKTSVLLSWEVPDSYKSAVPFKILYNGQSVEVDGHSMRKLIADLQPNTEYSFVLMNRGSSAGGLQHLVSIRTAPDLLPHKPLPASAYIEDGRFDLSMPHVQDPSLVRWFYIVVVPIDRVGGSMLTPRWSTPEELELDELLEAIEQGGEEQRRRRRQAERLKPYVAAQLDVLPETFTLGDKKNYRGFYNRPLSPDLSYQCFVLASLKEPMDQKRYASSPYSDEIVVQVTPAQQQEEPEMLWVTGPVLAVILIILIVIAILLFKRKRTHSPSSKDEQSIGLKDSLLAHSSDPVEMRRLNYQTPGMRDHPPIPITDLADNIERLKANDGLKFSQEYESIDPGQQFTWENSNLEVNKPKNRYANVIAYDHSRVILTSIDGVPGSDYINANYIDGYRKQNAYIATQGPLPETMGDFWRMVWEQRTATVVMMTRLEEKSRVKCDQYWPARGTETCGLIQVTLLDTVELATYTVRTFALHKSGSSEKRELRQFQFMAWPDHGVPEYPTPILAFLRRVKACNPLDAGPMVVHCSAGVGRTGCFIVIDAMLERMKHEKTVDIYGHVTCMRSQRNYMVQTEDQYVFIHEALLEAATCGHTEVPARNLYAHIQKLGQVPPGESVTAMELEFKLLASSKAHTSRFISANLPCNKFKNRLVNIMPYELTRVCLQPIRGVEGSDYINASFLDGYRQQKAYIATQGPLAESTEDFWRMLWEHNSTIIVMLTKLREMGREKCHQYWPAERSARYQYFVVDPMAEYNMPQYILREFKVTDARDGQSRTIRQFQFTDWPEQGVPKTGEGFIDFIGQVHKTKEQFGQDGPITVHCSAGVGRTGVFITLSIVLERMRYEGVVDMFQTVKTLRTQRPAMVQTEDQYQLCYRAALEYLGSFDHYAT

[6] = target: Serine/threonine-protein phosphatase PP1-gamma catalytic subunit (Homo sapiens, UniProt P36873); experiment: Inhibitory activity against Protein phosphatase 1; procedure, shortened: as §1
Chain of Serine/threonine-protein phosphatase PP1-gamma catalytic subunit (P36873 whole entry): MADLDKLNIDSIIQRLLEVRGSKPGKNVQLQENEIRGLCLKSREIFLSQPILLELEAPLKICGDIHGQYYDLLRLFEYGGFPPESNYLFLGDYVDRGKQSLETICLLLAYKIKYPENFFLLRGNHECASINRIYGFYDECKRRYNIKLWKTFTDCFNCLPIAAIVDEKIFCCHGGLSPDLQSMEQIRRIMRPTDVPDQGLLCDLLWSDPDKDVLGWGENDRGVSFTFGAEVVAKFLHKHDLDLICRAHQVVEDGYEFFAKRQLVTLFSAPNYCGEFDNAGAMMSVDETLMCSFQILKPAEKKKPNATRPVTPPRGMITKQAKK

Chain of Dual specificity protein phosphatase 3 (P51452 whole entry): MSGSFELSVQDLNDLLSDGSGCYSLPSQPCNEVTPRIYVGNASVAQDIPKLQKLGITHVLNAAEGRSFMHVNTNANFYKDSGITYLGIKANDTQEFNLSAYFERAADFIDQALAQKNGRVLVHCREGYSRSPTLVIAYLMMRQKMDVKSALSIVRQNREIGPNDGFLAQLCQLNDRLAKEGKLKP

With `COc1ccc(C(=O)c2ccc3c(-c4ccc(OCC(=O)O)cc4)nocc2-3)cc1` as the molecule, how does the IC50 [1] read?
Its IC50 is over 10 µM.

What about the IC50 [2] of the same molecule?
Its IC50 is 181 µM.

And the IC50 [3]?
The IC50 was 16.1 µM.

What about the inhibition [4] of the same molecule?
The inhibition was 81.5%.

What about the IC50 [5] of the same molecule?
The IC50 was 61.7 µM.

And the IC50 [6]?
Its IC50 is 35.2 µM.

With `CCCCCCCCCCCCCCc1ccc(C(=O)c2ccc3c(-c4ccc(OCC(=O)O)cc4)nocc2-3)cc1` as the molecule, how does the IC50 [3] read?
Its IC50 is 0.12 µM.

What about the inhibition [4] of the same molecule?
Its inhibition is 101%.

What about the IC50 [5] of the same molecule?
Its IC50 is 0.69 µM.

And the IC50 [6]?
Its IC50 is 0.22 µM.

For `NCc1ccc(C(=O)c2ccc3c(-c4ccc(OCC(=O)O)cc4)nocc2-3)cc1`, which IC50 [3] is on record?
Its IC50 is 10 µM.

What about the inhibition [4] of the same molecule?
The inhibition was 97.2%.

What about the IC50 [5] of the same molecule?
Its IC50 is over 10 µM.

What about the IC50 [6] of the same molecule?
The IC50 was 1.3 µM.

Source: ChEMBL document CHEMBL1149392, “PTP-1B inhibitors: cyclopenta[d][1,2]-oxazine derivatives” (Bioorg Med Chem Lett, 2006)
